# B1: human BECN1 BH3D peptide (residues 105-130) (peptide)
# peptide: DGGTMENLSRRLKVTGDLFDIMSGQT
# B2: M109A BECN1 BH3D peptide (peptide, UniProt Q14457 105-130, looked up)
# peptide: DGGTAENLSRRLKVTGDLFDIMSGQT
# B3: K117Q BECN1 BH3D peptide (peptide, UniProt Q14457 105-130, looked up)
# peptide: DGGTMENLSRRLQVTGDLFDIMSGQT
# How the values were obtained:
# [1] = molecular target: human BCL2 (residues 1–218) (Homo sapiens, UniProt P10415); test: Isothermal titration calorimetry of BECN1 BH3D-derived peptides binding to BCL2; conditions: ITC, 25°C, pH 7.5
# Sequence of human BCL2 (residues 1–218) (P10415 1-218): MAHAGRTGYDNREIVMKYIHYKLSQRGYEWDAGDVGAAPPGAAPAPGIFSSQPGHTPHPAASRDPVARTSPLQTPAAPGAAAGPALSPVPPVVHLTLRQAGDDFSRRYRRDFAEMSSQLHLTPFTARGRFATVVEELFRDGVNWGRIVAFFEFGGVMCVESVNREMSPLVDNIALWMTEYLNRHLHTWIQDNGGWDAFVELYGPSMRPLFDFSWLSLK
# In short: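 Soluble human BCL2 (1–218, C-terminal transmembrane helix removed) and synthetic BH3D-derived peptides (HPLC-purified >95%, mass confirmed by electrospray MS) were co-dialysed against 50 mM HEPES pH 7.5, 150 mM NaCl, 2 mM β-mercaptoethanol. BCL2 sat in the cell and peptide was titrated in at 25°C over 25 injections. Kd came from fitting an independent binding model.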
# [2] = molecular target: Soluble human BCL2 (residues 1-218), lacking the C-terminal transmembrane helix (human, UniProt P10415 1-218); test: ITC
# Sequence of Soluble human BCL2 (residues 1-218), lacking the C-terminal transmembrane helix (P10415 1-218): as above
Molecule,Binding to BCL2 (in words) [1],dH [2],further results
F123A: BECN1 BH3D-derived peptide with Ala substitution of F123 (DGGTMENLSRRLKVTGDLADIMSGQT) [Mutant F123A],abolished,–,–
G120E+D121A: BECN1 BH3D-derived peptide with double G120E+D121A substitution (DS) (DGGTMENLSRRLKVTEALFDIMSGQT),abolished,–,Binding to BCL2 (in words) ([1]; listed as DS BH3D): does not bind
L112A: BECN1 BH3D-derived peptide with Ala substitution of L112 (DGGTMENASRRLKVTGDLFDIMSGQT) [Mutant L112A],abolished,–,–
L116A: BECN1 BH3D-derived peptide with Ala substitution of L116 (DGGTMENLSRRAKVTGDLFDIMSGQT) [Mutant L116A],abolished,–,–
B1,–,-4.25 ± 1.55 kcal/mol,Kd [2]: 10.4 ± 3.5 µM
B2,–,-3.78 ± 0.693 kcal/mol,–
B3,–,-5.11 ± 1.1 kcal/mol,–

# Reference: article PMC3949125 (Proteins, 2013)
